Calls of active or inactive are those of the source. No cut-off for these calls is given here.
Legend:
RAW264.7 [1] = test: Cytotoxicity against mouse RAW264.7 cells assessed as decrease in cell viability after 24 hrs by MTT assay; format: cell-based; conditions: RAW264.7, 24 h
Outline: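 RAW264.7 macrophage viability after compound exposure was measured by MTT assay. IC50 (µM) was calculated and reported with a 95% confidence interval.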

RAW264.7 [2] = test: Antiinflammatory activity in mouse RAW264.7 cells assessed as inhibition of LPS-induced NO production after 24 hrs by Griess assay; format: functional, cell-based; conditions: for IC50: RAW264.7, 24 h
Outline: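 LPS-stimulated RAW264.7 cells were co-treated with compound. Nitrite, a stable NO metabolite, was measured in culture medium with Griess reagent. IC50 (µM) was reported with a 95% confidence interval.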

RAW264.7 [3] = test: Selectivity index, ratio IC50 for cytotoxicity against mouse RAW264.7 cells to IC50 for antiinflammatory activity in mouse RAW264.7 cells; format: functional
Outline: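 Ratio A/B in RAW 264.7 cells. A is the cytotoxicity IC50 from the MTT assay. B is the IC50 for inhibiting NO production in LPS-stimulated cells, with nitrite in the culture medium measured by Griess reagent. Both IC50s are reported with 95% confidence intervals.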

[4] = Antiviral activity against Influenza A virus A/WSN/33(H1N1) infected in MDCK cells at 50 uM preincubated for 15 mins measured after 1.5 days by CellTiter-Glo assay relative to control; format: functional, Influenza A virus (A/WSN/1933(H1N1))
RAW264.7 [5] = test: Antiinflammatory activity in mouse RAW264.7 cells assessed as inhibition of LPS-induced COX-2 production at 30 uM after 24 hrs by Western blot analysis; format: functional, cell-based
Outline: (§1)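 Immunoblot of protein from RAW 264.7 cells under control, LPS, and LPS + enantiomer (30 µM) conditions. COX-2, iNOS and phospho-NF-κB bands were quantified by densitometry and normalised to β-actin. Mean ± SD from 3 independent experiments; p-values are versus LPS-treated cells.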

RAW264.7 [6] = test: Antiinflammatory activity in mouse RAW264.7 cells assessed as inhibition of LPS-induced iNOS production at 30 uM after 24 hrs by Western blot analysis; format: functional, cell-based; outline: as §1
Mus musculus [7] = species: Mus musculus; test: Inhibition of LPS-induced NFkappaB phosphorylation in mouse RAW264.7 cells at 30 uM after 24 hrs by Western blot analysis; format: cell-based; outline: as §1
RAW264.7 [8] = test: Antiinflammatory activity in mouse RAW264.7 cells assessed as inhibition of LPS-induced IL-12 production at 30 uM after 24 hrs by phycoerythrin staining based flow cytometry; format: functional, cell-based
Outline: (§2)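 LPS-stimulated RAW 264.7 cells were co-treated with enantiomers at 30 µM. Cell protein extracts were analysed by cytometric bead array for IL-12, IL-6, TNF-α, MCP-1 and IFN-γ and compared with LPS-only cells. Mean ± SD of three independent experiments.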

RAW264.7 [9] = test: Antiinflammatory activity in mouse RAW264.7 cells assessed as inhibition of LPS-induced IL-6 production at 30 uM after 24 hrs by phycoerythrin staining based flow cytometry; format: functional, cell-based; outline: as §2
RAW264.7 [10] = test: Antiinflammatory activity in mouse RAW264.7 cells assessed as inhibition of LPS-induced TNF-alpha production at 30 uM after 24 hrs by phycoerythrin staining based flow cytometry; format: functional, cell-based; outline: as §2
RAW264.7 [11] = test: Antiinflammatory activity in mouse RAW264.7 cells assessed as inhibition of LPS-induced […] production at 30 uM after 24 hrs by phycoerythrin staining based flow cytometry; format: functional, cell-based; outline: as §2
RAW264.7 [12] = test: Antiinflammatory activity in mouse RAW264.7 cells assessed as inhibition of LPS-induced MCP-1 production at 30 uM after 24 hrs by phycoerythrin staining based flow cytometry; format: functional, cell-based; outline: as §2
RAW264.7 [13] = test: Antiinflammatory activity in mouse RAW264.7 cells assessed as inhibition of LPS-induced IL-12 production at 50 uM after 24 hrs by phycoerythrin staining based flow cytometry; format: functional, cell-based
Outline: (§3)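 Cytokine bead array on protein extracts of RAW 264.7 cells treated with LPS plus compound at 50 µM. Read-outs were IL-12, IL-6, TNF-α, MCP-1 and IFN-γ, referenced to LPS-treated cells. Mean ± SD, n = 3 independent experiments.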

Mus musculus [14] = species: Mus musculus; test: Inhibition of LPS-induced NFkappaB phosphorylation in mouse RAW264.7 cells at 50 uM after 24 hrs by Western blot analysis; format: cell-based
Outline: (§4)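 Protein was isolated from control, LPS, and LPS + compound (50 µM) RAW 264.7 cultures and immunoblotted. iNOS, COX-2 and phospho-NF-κB were quantified densitometrically against β-actin. Mean ± SD of 3 independent experiments, compared with LPS treatment.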

Mus musculus [15] = test: Antiinflammatory activity in BALB/c mouse assessed as inhibition of LPS-induced IL-6 production at 10 mg/kg, ip pretreated for 3 days as single dose followed by LPS administration after 24 hrs by phycoerythrin staining based flow cytometry; format: functional, organism-based
RAW264.7 [16] = test: Antiinflammatory activity in mouse RAW264.7 cells assessed as inhibition of LPS-induced ROS production after 24 hrs by CM-H2DCFDA dye based fluorescence assay; format: functional, cell-based
Outline: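 Intracellular ROS was measured in LPS-treated RAW 264.7 cells exposed to compounds at several doses. The read-out was mean fluorescence intensity, compared with LPS-treated cells. Data are mean ± SD of three independent experiments.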

RAW264.7 [17] = test: Antiinflammatory activity in mouse RAW264.7 cells assessed as inhibition of LPS-induced COX-2 production at 50 uM after 24 hrs by Western blot analysis; format: functional, cell-based; outline: as §4
RAW264.7 [18] = test: Antiinflammatory activity in mouse RAW264.7 cells assessed as inhibition of LPS-induced iNOS production at 50 uM after 24 hrs by Western blot analysis; format: functional, cell-based; outline: as §4
RAW264.7 [19] = test: Antiinflammatory activity in mouse RAW264.7 cells assessed as inhibition of LPS-induced IL-6 production at 50 uM after 24 hrs by phycoerythrin staining based flow cytometry; format: functional, cell-based; outline: as §3
RAW264.7 [20] = test: Antiinflammatory activity in mouse RAW264.7 cells assessed as inhibition of LPS-induced TNF-alpha production at 50 uM after 24 hrs by phycoerythrin staining based flow cytometry; format: functional, cell-based; outline: as §3
RAW264.7 [21] = test: Antiinflammatory activity in mouse RAW264.7 cells assessed as inhibition of LPS-induced […] production at 50 uM after 24 hrs by phycoerythrin staining based flow cytometry; format: functional, cell-based; outline: as §3
RAW264.7 [22] = test: Antiinflammatory activity in mouse RAW264.7 cells assessed as inhibition of LPS-induced MCP-1 production at 50 uM after 24 hrs by phycoerythrin staining based flow cytometry; format: functional, cell-based; outline: as §3
Mus musculus [23] = test: Antiinflammatory activity in BALB/c mouse assessed as inhibition of LPS-induced IL-12 production at 10 mg/kg, ip pretreated for 3 days as single dose followed by LPS administration after 24 hrs by phycoerythrin staining based flow cytometry; format: functional, organism-based
Mus musculus [24] = test: Antiinflammatory activity in BALB/c mouse assessed as inhibition of LPS-induced TNF-alpha production at 10 mg/kg, ip pretreated for 3 days as single dose followed by LPS administration after 24 hrs by phycoerythrin staining based flow cytometry; format: functional, organism-based
Mus musculus [25] = test: Antiinflammatory activity in BALB/c mouse assessed as inhibition of LPS-induced […] production at 10 mg/kg, ip pretreated for 3 days as single dose followed by LPS administration after 24 hrs by phycoerythrin staining based flow cytometry; format: functional, organism-based
Mus musculus [26] = test: Antiinflammatory activity in BALB/c mouse assessed as inhibition of LPS-induced MCP-1 production at 10 mg/kg, ip pretreated for 3 days as single dose followed by LPS administration after 24 hrs by phycoerythrin staining based flow cytometry; format: functional, organism-based
[27] = Antiviral activity against Influenza A virus A/WSN/33(H1N1) infected in MDCK cells preincubated for 1 hr followed by compound wash measured after 48 hrs by plaque reduction assay; format: functional, cell-based, Influenza A virus (A/WSN/1933(H1N1))

| SMILES | IC50 (RAW264.7 [1]) | IC50 (RAW264.7 [2]) | Ratio IC50 (RAW264.7 [3]) | Activity [4] | inhibition (RAW264.7 [13]) | inhibition (Mus musculus [14]) | inhibition (Mus musculus [15]) | inhibition (RAW264.7 [16]) | inhibition (RAW264.7 [17]) | inhibition (RAW264.7 [18]) | inhibition (RAW264.7 [19]) | inhibition (RAW264.7 [20]) | inhibition (RAW264.7 [21]) | inhibition (RAW264.7 [22]) | inhibition (Mus musculus [23]) | inhibition (Mus musculus [24]) | inhibition (Mus musculus [25]) | inhibition (Mus musculus [26]) | further results |
| --- | --- | --- | --- | --- | --- | --- | --- | --- | --- | --- | --- | --- | --- | --- | --- | --- | --- | --- | --- |
| O=C(S[C@@]12CC[C@H](O)[C@@H]1C(=O)NC2=O)c1ccc(O)cc1 | 1020 µM | 71.8 µM | 14.14 | 18.6% | – | – | – | – | – | – | – | – | – | – | – | – | – | – | – |
| CC(=O)O[C@H]1CC[C@@]2(SC(=O)c3ccc(F)cc3)C(=O)NC(=O)[C@@H]12 | – | – | – | – | – | – | – | – | – | – | – | – | – | – | – | – | – | – | inhibition (RAW264.7 [2]): Active; inhibition (RAW264.7 [5]): Active; inhibition (RAW264.7 [6]): Active; inhibition (Mus musculus [7]): Active; inhibition (RAW264.7 [8]): Active; inhibition (RAW264.7 [9]): Active; inhibition (RAW264.7 [10]): Active; inhibition (RAW264.7 [11]): Active; inhibition (RAW264.7 [12]): Active |
| O=C(S[C@]12CC[C@H](O)[C@H]1C(=O)NC2=O)c1cccs1 (relative stereo) | 10900 µM | 36.6 µM | 297.0519 | – | Active | Active | Active | Dose-dependent effect | Active | Active | Active | Active | Active | Active | Active | Active | Active | Active | – |
| CC(=O)OC1CC[C@]2(SC(=O)c3ccc(F)cc3)C(=O)NC(=O)[C@H]12 (stereo not given in full) | 12100 µM | 34.3 µM | 353.8076 | – | Active | Active | Active | Dose-dependent effect | Active | Active | Active | Active | Active | Active | Active | Active | Active | Active | – |
| CC(=O)SC1CC[C@]2(SC(C)=O)C(=O)NC(=O)[C@H]12 (stereo not given in full) | 10000 µM | 19.8 µM | 505.4343 | – | Active | Active | Active | Dose-dependent effect | Active | Active | Active | Active | Active | Active | Active | Active | Active | Active | – |
| CCOC(=O)C1=C[C@@H](OC(CC)CC)[C@H](NC(C)=O)[C@@H](N)C1.O=P(O)(O)O [OSELTAMIVIR PHOSPHATE] | – | – | – | 54% | – | – | – | – | – | – | – | – | – | – | – | – | – | – | EC50 [27]: 67 µM |
| O=C(S[C@]12CC[C@H](O)[C@H]1C(=O)NC2=O)c1ccc(O)cc1 | 1380 µM | – | 9.85 | 30.9% | – | – | – | – | – | – | – | – | – | – | – | – | – | – | EC50 [27]: 113 µM |

From ChEMBL document CHEMBL4052621, “Identification of new anti-inflammatory agents based on nitrosporeusine natural products of marine origin” (Eur J Med Chem, 2017)
